m5-HT2A agonist = mouse HTR2A agonism via beta-arrestin recruitment. CHO-K1 mHTR2A beta-arrestin complementation, luminescence; percent of 30 µM serotonin response. activation, % at 7.6 µM. 0.66% of 360,000 active. AID 624169;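 active = activation above a run cutoff, the mean activation of all tested compounds plus 3 SD, cut at about 14% in these data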
Target sequence (P35363 whole entry, looked up): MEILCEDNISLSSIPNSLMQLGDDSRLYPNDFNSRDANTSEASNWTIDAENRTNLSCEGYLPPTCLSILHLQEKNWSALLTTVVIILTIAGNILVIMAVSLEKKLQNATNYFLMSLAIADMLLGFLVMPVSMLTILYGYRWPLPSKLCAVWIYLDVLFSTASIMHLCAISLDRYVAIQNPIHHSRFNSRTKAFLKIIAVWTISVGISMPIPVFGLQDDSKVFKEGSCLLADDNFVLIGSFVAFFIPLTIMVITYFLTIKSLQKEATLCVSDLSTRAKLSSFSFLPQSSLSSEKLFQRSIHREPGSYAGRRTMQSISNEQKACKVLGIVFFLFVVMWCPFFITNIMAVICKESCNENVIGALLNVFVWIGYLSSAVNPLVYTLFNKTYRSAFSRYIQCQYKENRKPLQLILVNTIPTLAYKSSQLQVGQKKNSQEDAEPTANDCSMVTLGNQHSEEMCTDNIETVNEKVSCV
dFosB act-1 = activators of mouse delta FosB homodimer. P13346. purified delta FosB, TAMRA-CDK5 oligo fluorescence polarization; percent of positive-control signal above neutral wells. activation, % at 25 µM. 0.99% of 340,000 active;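 active = mean activation above about 17%, with every replicate also reaching it, limit read from the data, passing the limit was not always enough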
VIM-2 inhibitor = inhibitors of Pseudomonas aeruginosa VIM-2 metallo-beta-lactamase. purified VIM-2, nitrocefin hydrolysis, epi-absorbance fluorescence. inhibition, % at 5.6 µM. 0.89% of 290,000 active. AID 1527;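 active = inhibition above the mean of all tested compounds plus 3 SD, cutoff set per screening run, cut at about 7.5% in these data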;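 also: red hydrolysis product quenches plate fluorescence so inhibitors raise well fluorescence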
IMP-1 inh = inhibitors of Pseudomonas aeruginosa IMP-1 metallo-beta-lactamase | purified IMP-1, nitrocefin hydrolysis, epi-absorbance fluorescence | inhibition, % at 5.6 µM | 0.45% of 290,000 active | AID 1556;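 active = inhibition above the mean plus 3 SD of all compounds in the same screening run, cut at about 4.5% in these data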
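System: Purified recombinant IMP-1 metallo-beta-lactamase enzyme | Measured by: Fluorescence quenching readout, ex 480/em 530 nm | Replication: Singlicate | Incubation: 15 min preincubation plus 25 min reaction at 25 °C | Evaluation: Percent inhibition from optical density relative to buffer-blank wells | Benchmarks: DMSO with and without IMP-1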
dFosB act-2 = delta FosB (mouse) homodimer activation. shares compounds with dFosB act-1. purified delta FosB, TAMRA-CDK5 oligo fluorescence polarization; normalised: neutral wells 0, positive control 100. activation, % at 24.9 µM. 2,400 tested, under 10 active. AID 588690;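 active = highest replicate activation at or above 34% and every replicate reaching that threshold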;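 also: higher polarization means more probe DNA bound by delta FosB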
Each line names hits and unclear results; the compound was inactive in the other large screens (follow-up assays come after a bar, where shown). An excerpt weighted towards active compounds, which were near 2.5% of everything screened.

CCc1nnc(NC(=O)c2ccc(-c3cccc(C(F)(F)F)c3)o2)s1	dFosB act-1 19 | dFosB act-2 inactive
COc1ccc(OC)c(/C=N/NC(=O)c2[nH]nc3c2CCc2ccccc2-3)c1	dFosB act-1 23 | dFosB act-2 inactive
NS(=O)(=O)c1ccc(NC(=O)CCCCC(=O)Nc2ccc(S(N)(=O)=O)cc2)cc1	dFosB act-1 53 | dFosB act-2 inactive
CCCc1cc(=O)oc2c(CN3CCCC3)c(O)c(Cl)cc12	none
COc1ccc(/C=N/n2c(=O)[nH]c3c([nH]c4ccc(Br)cc43)c2=O)cc1CN1CCOCC1	dFosB act-1 28 | dFosB act-2 inactive
CCN(CC)C(=O)[C@H]1CC(CC(=O)NCc2ccc(OC)c(OC)c2)C(=O)N2CCc3c([nH]c4ccc(OC)cc34)[C@]12C (stereo partly drawn)	none (no result: VIM-2 inhibitor, IMP-1 inh)
CC(C)CN(C(=O)COC(=O)C(C)N1C(=O)c2ccccc2C1=O)c1c(N)n(Cc2ccccc2)c(=O)[nH]c1=O (stereo not drawn)	dFosB act-1 37 (no result: VIM-2 inhibitor, IMP-1 inh) | dFosB act-2 inactive
CCc1ccc2nc(N(CCCN(C)C)C(=O)c3ccc(S(=O)(=O)N4CCc5ccccc5C4)cc3)sc2c1	dFosB act-1 46.8 | dFosB act-2 inactive
CS(=O)(=O)c1ccc2nc(NC(=O)c3ccc(NS(=O)(=O)c4ccc(F)c(F)c4)cc3)sc2c1	dFosB act-1 35 | dFosB act-2 inactive
CCN(CC(=O)Nc1ccc2c(c1)OCCO2)Cc1cc(=O)n2ccsc2n1	none
O=C(Cn1nnc(-c2ccccc2)n1)NNC(=O)c1ccc(Br)cc1	dFosB act-1 36 | dFosB act-2 inactive
Cc1ccc(COc2cccc3c2CCN(Cc2ccc(F)cc2)C3=O)cc1	none
Nc1nc(Nc2ccccc2)nc(NCc2ccco2)c1[N+](=O)[O-]	dFosB act-1 27 | dFosB act-2 inactive
COc1ccc(Nc2oc(COc3ccc(Cl)cc3)nc2C#N)cc1	dFosB act-1 22 | dFosB act-2 inactive
CC(=O)COc1ccc2c3c(c(=O)oc2c1C)CCCCC3	none
COc1ccccc1N1CCN(Cc2nc(N)nc(Nc3ccc(C)c(Cl)c3)n2)CC1	none
CC(C)(C)N1C(=O)c2ccc(C(=O)Nc3ccc(-c4nc5ccccc5[nH]4)cc3)cc2C1=O	none
CCOc1ncccc1C(=O)OCC(=O)Nc1nnc(-c2ccccc2)o1	none (no result: VIM-2 inhibitor, IMP-1 inh)
COc1ccc(/C=N/NC(=O)CN(C2=NS(=O)(=O)c3ccccc32)c2ccccc2)cc1OC	none
Cc1nc2ccc(C(=O)NC(C)(C)C)cn2c1N(C)C(=O)CCc1ccccc1	none (no result: dFosB act-1, VIM-2 inhibitor, IMP-1 inh)
Cc1nn(-c2ccccc2)c2[nH]c(=O)c(CNCc3ccc4c(c3)OCO4)cc12	none
O=S(=O)(c1ccc2c(c1)OCO2)N1CCN(c2nnnn2-c2ccccc2)CC1	dFosB act-1 25 | dFosB act-2 inactive
CCn1c(=S)sc2c(=O)n(CC(=O)Nc3cccc(Cl)c3)c(C)nc21	none
CCCCC(=O)N(C)c1c(C)nc2ccc(C(=O)N3CCNC(=O)C3)cn12	none (no result: dFosB act-1, VIM-2 inhibitor, IMP-1 inh)
COc1cc(C(CCN2CCCCC2)c2c(OC)cc(OC)c3c(C)cc(=O)oc23)cc(OC)c1OC (stereo not drawn)	none (no result: VIM-2 inhibitor, IMP-1 inh)
COc1cccc(/C=N/NC(=O)CN(C2=NS(=O)(=O)c3ccccc32)c2ccccc2)c1	dFosB act-1 22 | dFosB act-2 inactive
O=C(CSc1nnc(NC(=O)c2cccc(F)c2)s1)NC1CCCC1	dFosB act-1 60, VIM-2 inhibitor 11 | dFosB act-2 inactive
CNC(=O)/C(C#N)=C/c1ccc(-c2ccc(Cl)cc2)o1	dFosB act-1 50 | dFosB act-2 inactive
O=C(NN=Cc1ccc2c(c1)CCC2)c1cccc([N+](=O)[O-])c1	none (no result: dFosB act-1, VIM-2 inhibitor, IMP-1 inh)
O=C(O)Cn1c(=O)c2c3c(sc2n(Cc2ccc(Cl)cc2Cl)c1=O)CCCC3	none
O=C(CSc1nnc(SCc2ccc(Cl)cc2)s1)N/N=C/c1c[nH]c2ccccc12	dFosB act-1 37.8 | dFosB act-2 inactive
COc1cc(CC(=O)Nc2ncc(C)s2)cc(OC)c1OC	none
COC(=O)C1CN(C(=O)COc2ccc(C)cc2)c2ccccc2O1 (stereo not drawn)	none
O=C1CC(=C2c3ccccc3-c3ccccc32)C(=O)N1CCCCN1CCN(c2ccccc2)CC1	dFosB act-1 33 | dFosB act-2 inactive

High-throughput results: PubChem BioAssay, several laboratories
